Experimental data from ChEMBL document CHEMBL3046615, “Isolation of nematicidal compounds from Tagetes patula L. yellow flowers: structure-activity relationship studies against cyst nematode Heterodera zeae infective stage larvae” (2011).
Active and inactive are the calls of the source. The rule behind the calls is not given here.

Experiments:
Heterodera zeae [1] = assay: Nematicidal activity against Heterodera zeae infective stage larvae assessed as nematode mortality at 1% under dark conditions measured 24 hr post dose by stereoscopic microscopy; format: functional
Procedure, shortened: (§1)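 Freshly hatched H. zeae second-stage juveniles, 100 per Petri plate, three replicates. Samples in MeOH, DMSO or water were tested in glass cavity blocks; petroleum ether samples were dried onto the block and larvae transferred on agar pieces. Percentages are dilutions of 30 mg/mL stocks (extracts/fractions) or 1 mg/mL stocks (pure compounds). Incubated at 28 ± 2 °C in light or dark box; mortality averaged over three replicates.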

Heterodera zeae [2] = assay: Nematicidal activity against Heterodera zeae infective stage larvae assessed as nematode mortality at 2% under dark conditions measured 24 hr post dose by stereoscopic microscopy; format: functional; procedure, shortened: as §1
Heterodera zeae [3] = assay: Nematicidal activity against Heterodera zeae infective stage larvae assessed as nematode mortality at 5% under dark conditions measured 24 hr post dose by stereoscopic microscopy; format: functional; procedure, shortened: as §1
Heterodera zeae [4] = assay: Nematicidal activity against Heterodera zeae infective stage larvae assessed as nematode mortality at 0.125% under light conditions measured 48 hr post dose by stereoscopic microscopy; format: functional; procedure, shortened: as §1
Heterodera zeae [5] = assay: Nematicidal activity against Heterodera zeae infective stage larvae assessed as nematode mortality at 0.25% under light conditions measured 48 hr post dose by stereoscopic microscopy; format: functional; procedure, shortened: as §1
Heterodera zeae [6] = assay: Nematicidal activity against Heterodera zeae infective stage larvae assessed as nematode mortality at 0.125% under light conditions measured 24 hr post dose by stereoscopic microscopy; format: functional; procedure, shortened: as §1
Heterodera zeae [7] = assay: Nematicidal activity against Heterodera zeae infective stage larvae assessed as nematode mortality at 0.25% under light conditions measured 24 hr post dose by stereoscopic microscopy; format: functional; procedure, shortened: as §1
Heterodera zeae [8] = assay: Nematicidal activity against Heterodera zeae infective stage larvae assessed as nematode mortality at 0.5% under light conditions measured 24 hr post dose by stereoscopic microscopy; format: functional; procedure, shortened: as §1
Heterodera zeae [9] = assay: Nematicidal activity against Heterodera zeae infective stage larvae assessed as nematode mortality at 1% under light conditions measured 24 hr post dose by stereoscopic microscopy; format: functional; procedure, shortened: as §1
Heterodera zeae [10] = assay: Nematicidal activity against Heterodera zeae infective stage larvae assessed as nematode mortality at 2% under light conditions measured 24 hr post dose by stereoscopic microscopy; format: functional; procedure, shortened: as §1
Heterodera zeae [11] = assay: Nematicidal activity against Heterodera zeae infective stage larvae assessed as nematode mortality at 5% under light conditions measured 24 hr post dose by stereoscopic microscopy; format: functional; procedure, shortened: as §1
Heterodera zeae [12] = assay: Nematicidal activity against Heterodera zeae infective stage larvae assessed as nematode mortality at 0.125% under dark conditions measured 5 to 60 min post dose by stereoscopic microscopy; format: functional, organism-based
Procedure, shortened: (§2)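 H. zeae freshly hatched second-stage juveniles, 100 per plate, three replicates, at 28 ± 2 °C under light or in a dark box. Dilutions are % of a stock: 30 mg/mL for extracts/fractions, 1 mg/mL for pure compounds. Methanol-, DMSO- or water-soluble samples were tested in glass cavity blocks. Petroleum ether-soluble samples were air-dried in the block and covered with agar pieces bearing cultured larvae. Mortality was followed over 5–60 min; each value is the mean of three experiments.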

Heterodera zeae [13] = assay: Nematicidal activity against Heterodera zeae infective stage larvae assessed as nematode mortality at 0.25% under dark conditions measured 5 to 60 min post dose by stereoscopic microscopy; format: functional, organism-based; procedure, shortened: as §2
Heterodera zeae [14] = assay: Nematicidal activity against Heterodera zeae infective stage larvae assessed as nematode mortality at 0.5% under dark conditions measured 5 to 60 min post dose by stereoscopic microscopy; format: functional, organism-based; procedure, shortened: as §2
Heterodera zeae [15] = assay: Nematicidal activity against Heterodera zeae infective stage larvae assessed as nematode mortality at 1% under dark conditions measured 5 to 60 min post dose by stereoscopic microscopy; format: functional, organism-based; procedure, shortened: as §2
Heterodera zeae [16] = assay: Nematicidal activity against Heterodera zeae infective stage larvae assessed as nematode mortality at 2% under dark conditions measured 5 to 60 min post dose by stereoscopic microscopy; format: functional, organism-based; procedure, shortened: as §2
Heterodera zeae [17] = assay: Nematicidal activity against Heterodera zeae infective stage larvae assessed as nematode mortality at 5% under dark conditions measured 5 to 60 min post dose by stereoscopic microscopy; format: functional, organism-based; procedure, shortened: as §2
Heterodera zeae [18] = assay: Nematicidal activity against Heterodera zeae infective stage larvae assessed as nematode mortality at 0.125% under light conditions measured 5 to 60 min post dose by stereoscopic microscopy; format: functional, organism-based; procedure, shortened: as §2
Heterodera zeae [19] = assay: Nematicidal activity against Heterodera zeae infective stage larvae assessed as nematode mortality at 0.25% under light conditions measured 5 to 60 min post dose by stereoscopic microscopy; format: functional, organism-based; procedure, shortened: as §2
Heterodera zeae [20] = assay: Nematicidal activity against Heterodera zeae infective stage larvae assessed as nematode mortality at 0.5% under light conditions measured 5 to 60 min post dose by stereoscopic microscopy; format: functional, organism-based; procedure, shortened: as §2
Heterodera zeae [21] = assay: Nematicidal activity against Heterodera zeae infective stage larvae assessed as nematode mortality at 1% under light conditions measured 5 to 60 min post dose by stereoscopic microscopy; format: functional, organism-based; procedure, shortened: as §2
Heterodera zeae [22] = assay: Nematicidal activity against Heterodera zeae infective stage larvae assessed as nematode mortality at 2% under light conditions measured 5 to 60 min post dose by stereoscopic microscopy; format: functional, organism-based; procedure, shortened: as §2
Heterodera zeae [23] = assay: Nematicidal activity against Heterodera zeae infective stage larvae assessed as nematode mortality at 5% under light conditions measured 5 to 60 min post dose by stereoscopic microscopy; format: functional, organism-based; procedure, shortened: as §2
Heterodera zeae [24] = assay: Nematicidal activity against Heterodera zeae infective stage larvae assessed as nematode mortality at 0.125% under dark conditions measured 48 hr post dose by stereoscopic microscopy; format: functional; procedure, shortened: as §1
Heterodera zeae [25] = assay: Nematicidal activity against Heterodera zeae infective stage larvae assessed as nematode mortality at 0.25% under dark conditions measured 48 hr post dose by stereoscopic microscopy; format: functional; procedure, shortened: as §1
Heterodera zeae [26] = assay: Nematicidal activity against Heterodera zeae infective stage larvae assessed as nematode mortality at 0.125% under dark conditions measured 24 hr post dose by stereoscopic microscopy; format: functional; procedure, shortened: as §1
Heterodera zeae [27] = assay: Nematicidal activity against Heterodera zeae infective stage larvae assessed as nematode mortality at 0.25% under dark conditions measured 24 hr post dose by stereoscopic microscopy; format: functional; procedure, shortened: as §1
Heterodera zeae [28] = assay: Nematicidal activity against Heterodera zeae infective stage larvae assessed as nematode mortality at 0.5% under dark conditions measured 24 hr post dose by stereoscopic microscopy; format: functional; procedure, shortened: as §1

How did the mortality (Heterodera zeae [1]) turn out when `CNC(=O)Oc1cccc2c1OC(C)(C)C2` [CARBOFURAN] was run?
The mortality was 100%.

And the mortality (Heterodera zeae [2])?
The mortality was 100%.

What about the mortality (Heterodera zeae [3]) of the same compound?
The mortality was 100%.

And the mortality (Heterodera zeae [4])?
Its mortality is 100%.

And the mortality (Heterodera zeae [5])?
The mortality was 100%.

And the mortality (Heterodera zeae [6])?
Its mortality is 40%.

And the mortality (Heterodera zeae [7])?
Its mortality is 80%.

What about the mortality (Heterodera zeae [8]) of the same compound?
The mortality was 100%.

What about the mortality (Heterodera zeae [9]) of the same compound?
Its mortality is 100%.

And the mortality (Heterodera zeae [10])?
Its mortality is 100%.

And the mortality (Heterodera zeae [11])?
Its mortality is 100%.

And the Activity (Heterodera zeae [12])?
Its Activity is “inactive”.

What about the Activity (Heterodera zeae [13]) of the same compound?
Its Activity is “inactive”.

And the Activity (Heterodera zeae [14])?
The Activity was “inactive”.

And the Activity (Heterodera zeae [15])?
Its Activity is “inactive”.

And the Activity (Heterodera zeae [16])?
Its Activity is “inactive”.

What about the Activity (Heterodera zeae [17]) of the same compound?
The Activity was “inactive”.

What about the Activity (Heterodera zeae [18]) of the same compound?
Its Activity is “inactive”.

What about the Activity (Heterodera zeae [19]) of the same compound?
The Activity was “inactive”.

And the Activity (Heterodera zeae [20])?
Its Activity is “inactive”.

And the Activity (Heterodera zeae [21])?
Its Activity is “inactive”.

What about the Activity (Heterodera zeae [22]) of the same compound?
Its Activity is “inactive”.

What about the Activity (Heterodera zeae [23]) of the same compound?
The Activity was “inactive”.

What about the mortality (Heterodera zeae [24]) of the same compound?
The mortality was 100%.

What about the mortality (Heterodera zeae [25]) of the same compound?
The mortality was 100%.

And the mortality (Heterodera zeae [26])?
Its mortality is 60%.

And the mortality (Heterodera zeae [27])?
The mortality was 80%.

And the mortality (Heterodera zeae [28])?
Its mortality is 100%.
